Active and inactive are the calls of the source. The rule behind the calls is not given here.
Assays:
Format in all cases: functional, organism-based
[1] = tested on: Mus musculus; assay: Antinociceptive activity in mouse assessed as inhibition of acetic acid-induced abdominal constrictions at 10 mg/kg, ip administered 40 mins before acetic acid challenge measured for 30 mins; set-up: dose 10 mg/kg; conditions: Abdomen
How it was run: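 Dosing was ip in 2% DMSO/saline 40 min before ip acetic acid (0.8% v/v, 10 mL/kg). Writhes (abdominal contraction with hind-limb stretching) were counted over 0–30 min. n = 6 mice/group, means ± SEM, ANOVA with Tukey.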

[2] = tested on: Mus musculus; assay: Antinociceptive activity against formalin-induced pain in mouse assessed as paw licking during early phase (0 to 10 mins) at 10 mg/kg, ip administered 40 mins before formalin challenge; set-up: dose 10 mg/kg
How it was run: (§1)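 Mice were acclimated 30 min in an observation chamber, then given 20 μL of 2.5% formalin sc into the dorsal hind paw. Dosing was ip (2% DMSO/saline vehicle) 40 min beforehand. Time spent licking the injected paw was scored over 0–10 min and 10–60 min. n = 6/group, means ± SEM, ANOVA with Tukey.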

[3] = tested on: Mus musculus; assay: Antinociceptive activity against formalin-induced pain in mouse assessed as paw licking during late phase (10 to 60 mins) at 10 mg/kg, ip administered 40 mins before formalin challenge; set-up: dose 10 mg/kg; how it was run: as §1
[4] = tested on: Mus musculus; assay: Antinociceptive activity against Freund's complete adjuvant-induced paw inflammation in mouse assessed as reduction in paw edema at 2 mg/kg, ip administered 40 mins before CFA challenge measured after 6 hrs; set-up: dose 2 mg/kg
How it was run: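 CFA (20 μL, 1 mg/mL heat-killed M. tuberculosis) was injected sc into the right hind plantar surface. Treatment was ip in 2% DMSO/saline 40 min before. Paw volume was read by plethysmometer before and after CFA, and edema taken as the volume difference (mm3/paw). n = 6 mice/group, means ± SEM, two-way ANOVA with Bonferroni.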

[5] = tested on: Mus musculus; assay: Inhibition of TNF-alpha production in Freund's complete adjuvant-induced mouse at 2 mg/kg, ip administered 40 mins before CFA challenge measured after 2 hrs by ELISA; set-up: dose 2 mg/kg
How it was run: (§2)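 CFA was given intraplantar, with ip dosing (2% DMSO/saline vehicle) 40 min earlier. At 2 h, paw skin was taken under terminal halothane anesthesia. Tissue was extracted (100 mg/mL PBS with 0.4 M NaCl, 0.05% Tween 20 and protease inhibitors) and centrifuged at 3000g for 10 min. Supernatant was assayed by mouse ELISA, in pg/mL. n = 6/group.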

[6] = tested on: Mus musculus; assay: Inhibition of IL1-beta production in Freund's complete adjuvant-induced mouse at 2 mg/kg, ip administered 40 mins before CFA challenge measured after 2 hrs by ELISA; set-up: dose 2 mg/kg; how it was run: as §2

COc1ccc2c(c1)c(CC(=O)O)c(C)n2C(=O)c1ccc(Cl)cc1
Activity [1]: Active
Activity [2]: Active
Activity [3]: Active

C[C@@H]1C[C@H]2[C@@H]3CCC4=CC(=O)C=C[C@]4(C)[C@@]3(F)[C@@H](O)C[C@]2(C)[C@@]1(O)C(=O)CO
Activity [4]: inactive
inhibition [5]: Active
inhibition [6]: Active

Source: ChEMBL document CHEMBL1833877, “Antinociceptive properties of bergenin” (J Nat Prod, 2011)
